Measured values published in ChEMBL document CHEMBL4813940, “Design, synthesis and biological evaluation of novel benzoxaborole derivatives as potent PDE4 inhibitors for topical treatment of atopic dermatitis” (Eur J Med Chem, 2021).

Legend:
Mus musculus = assay: Antiinflammatory activity against PMA-induced ICR mouse ear oedema model assessed as reduction in ear swelling at 1 mg/ear topically administered and measured after 4 hrs; format: functional
How it was run: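 Male ICR mice, 8 weeks old. The sample was applied topically to the right ear at 1.0 mg/ear in ethanol before PMA. After 4 h the mice were killed by cervical dislocation and both ears were measured with a micrometer. Oedema was the thickness difference between the ears; inhibition was the percent reduction versus the model group.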

[1] = molecular target: T1, 3',5'-cyclic-AMP phosphodiesterase 4B (Homo sapiens, UniProt Q07343); assay: Inhibition of PDE4B (unknown origin) assessed as hydrolysis of [3H]-cAMP into [3H]-AMP incubated for 30 mins by scintillation of proximity assay
[2] = Phototoxicity in albino guinea pig assessed as erythema and edema topical treatment irradiated with 4.2 mw/cm2 UVA for 40 mins and measured after 24 hrs day of light irradiation by H and E staining based microscopic analysis; design: species or system Cavia porcellus; settings: topical_or_ocular
How it was run: (§1)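 Albino guinea pigs (250–300 g) were randomized into 5 groups. Four 2 cm × 2 cm depilated areas beside the spine were prepared 24 h before dosing, and 0.2 mL of test substance was applied. Animals were restrained and exposed to UVA for 40 min. Erythema, eschar and oedema were scored visually at 1, 24, 48 and 72 h. Skin taken at 72 h was formalin-fixed, H&E-stained and read by a pathologist.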

[3] = Phototoxicity in albino guinea pig assessed as erythema and edema topical treatment irradiated with 4.2 mw/cm2 UVA for 40 mins and measured after 72 hrs day of light irradiation by H and E staining based microscopic analysis; design: species or system Cavia porcellus; settings: topical_or_ocular; how it was run: as §1
[4] = Phototoxicity in albino guinea pig assessed as infiltration of inflammatory cells at 10 mg/kg topical treatment irradiated with 4.2 mw/cm2 UVA for 40 mins and measured after 24 hrs day of light irradiation by H and E staining based microscopic analysis; format: organism-based, Cavia porcellus; settings: in vivo, topical_or_ocular, in the assay text read “72 hrs” for “24 hrs”; how it was run: as §1
[5] = Phototoxicity in albino guinea pig assessed as necrosis at 10 mg/kg topical treatment irradiated with 4.2 mw/cm2 UVA for 40 mins and measured after 24 hrs day of light irradiation by H and E staining based microscopic analysis; format: organism-based, Cavia porcellus; settings: in vivo, topical_or_ocular, in the assay text read “72 hrs” for “24 hrs”; how it was run: as §1
[6] = molecular target: T1, 3',5'-cyclic-AMP phosphodiesterase 4B; assay: Inhibition of PDE4B (unknown origin) assessed as hydrolysis of [3H]-cGMP into [3H]-GMP incubated for 30 mins by scintillation of proximity assay; settings: in the assay text read “[3H]-cAMP into [3H]-AMP” for “[3H]-cGMP into [3H]-GMP”
How it was run: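 Scintillation proximity assay of [3H]-cAMP or [3H]-cGMP hydrolysis to [3H]-AMP or [3H]-GMP. Enzyme was diluted to 1–2 nM in 50 mM Tris pH 7.5, 8.3 mM MgCl2 and 1.7 mM EGTA. Reaction was started by adding enzyme, test solution and radiolabelled substrate, then incubated at 30 °C for 30 min and stopped with SPA beads. Run in duplicate.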

T1 sequence (Q07343 whole entry): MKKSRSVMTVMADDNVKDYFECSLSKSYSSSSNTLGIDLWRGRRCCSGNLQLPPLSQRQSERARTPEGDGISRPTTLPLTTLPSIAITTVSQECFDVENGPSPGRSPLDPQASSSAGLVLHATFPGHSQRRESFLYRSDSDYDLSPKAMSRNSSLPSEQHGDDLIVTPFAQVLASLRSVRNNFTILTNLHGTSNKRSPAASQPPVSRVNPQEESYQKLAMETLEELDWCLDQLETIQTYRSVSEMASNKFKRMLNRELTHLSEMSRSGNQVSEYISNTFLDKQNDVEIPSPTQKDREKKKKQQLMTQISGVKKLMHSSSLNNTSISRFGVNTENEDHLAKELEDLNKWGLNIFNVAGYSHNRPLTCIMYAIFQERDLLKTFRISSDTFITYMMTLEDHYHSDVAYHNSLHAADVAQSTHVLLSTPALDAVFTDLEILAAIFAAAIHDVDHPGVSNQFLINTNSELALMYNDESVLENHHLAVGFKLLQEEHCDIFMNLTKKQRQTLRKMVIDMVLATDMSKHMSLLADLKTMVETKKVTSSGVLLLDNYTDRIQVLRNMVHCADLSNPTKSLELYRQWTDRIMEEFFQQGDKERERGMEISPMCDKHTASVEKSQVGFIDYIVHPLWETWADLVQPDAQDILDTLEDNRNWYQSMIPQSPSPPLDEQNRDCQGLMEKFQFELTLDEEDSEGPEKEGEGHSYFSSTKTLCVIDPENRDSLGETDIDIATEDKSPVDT

Q: Which “inhibition (INH)” value (Mus musculus) does the source give for CCOC(=O)c1cccc2nc(Oc3ccc4c(c3)COB4O)ccc12 here?
A: 57.69%

Q: And the IC50 [1]?
A: 17.3 nM

Q: What does the source list for COc1c2occc2cc2ccc(=O)oc12 [METHOXSALEN]?
A: Activity [2]: Toxic; Activity [3]: Non-Toxic; Activity [4]: Toxic; Activity [5]: Toxic

Q: With N#Cc1ccc2cc(Oc3ccc4c(c3)COB4O)ccc2c1 as the compound, how does the IC50 [6] read?
A: 25.5 nM

Q: With COC(=O)c1cnn2ccc(Oc3ccc4c(c3)COB4O)nc12 as the compound, how does the IC50 [6] read?
A: 46.2 nM

Q: Which IC50 [6] does the source give for COC(=O)c1ccc2nc(Oc3ccc4c(c3)COB4O)ccc2c1 here?
A: 10.8 nM

Q: What about the “inhibition (INH)” value (Mus musculus) of the same compound?
A: 54.72%

Q: Which “inhibition (INH)” value (Mus musculus) does the source give for CC(=O)c1ccc2nc(Oc3ccc4c(c3)COB4O)ccc2c1 here?
A: 34.09%

Q: What about the IC50 [1] of the same compound?
A: 3.57 nM

Q: For CC1(C)CC(=O)c2ccc(Oc3ccc4c(c3)COB4O)cc2O1, which IC50 [6] is on record?
A: 65.5 nM

Q: With OB1OCc2cc(Oc3ccc4c(C(F)(F)F)cccc4n3)ccc21 as the compound, how does the IC50 [6] read?
A: 6.42 nM

Q: What about the “inhibition (INH)” value (Mus musculus) of the same compound?
A: 58.05%
